RGS4 block – human RGS4 inhibition; P49798; HEK293 M3R/RGS4 inducible, Fluo-4 calcium flux; stronger effect = higher value; triggered by carbachol at its EC20; B-score at 10 µM; hit rate 0.45% among 310,000; AID 463165;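 active means B-score, a plate-corrected calcium signal, over three deviations above library mean, with baseline fluorescence within five deviations of library mean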;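 further: RGS4 expression induced by doxycycline in cells with stable M3 receptor; B-score is computed from the integrated fluorescence ratio over baseline after carbachol; higher B-score means a larger calcium signal and so more RGS4 inhibition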
Target sequence (P49798 whole entry, looked up): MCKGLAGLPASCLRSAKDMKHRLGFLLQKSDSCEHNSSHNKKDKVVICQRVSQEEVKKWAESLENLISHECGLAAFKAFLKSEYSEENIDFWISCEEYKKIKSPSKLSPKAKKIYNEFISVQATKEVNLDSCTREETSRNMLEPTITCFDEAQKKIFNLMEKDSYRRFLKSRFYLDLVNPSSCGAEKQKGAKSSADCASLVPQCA
MrgX1 ag – human MrgX1 receptor agonism, primary screen | MrgX1-HEK293 cells, Fluo-4 calcium fluorescence, agonist mode; stronger effect = higher value | B-score at 10 µM | hit rate 0.44% among 310,000;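 active means calcium response B-score plate-corrected fluorescence ratio at least 3 library SD, with starting fluorescence B-score inside 5 SD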
Target sequence (Q96LB2 whole entry, looked up): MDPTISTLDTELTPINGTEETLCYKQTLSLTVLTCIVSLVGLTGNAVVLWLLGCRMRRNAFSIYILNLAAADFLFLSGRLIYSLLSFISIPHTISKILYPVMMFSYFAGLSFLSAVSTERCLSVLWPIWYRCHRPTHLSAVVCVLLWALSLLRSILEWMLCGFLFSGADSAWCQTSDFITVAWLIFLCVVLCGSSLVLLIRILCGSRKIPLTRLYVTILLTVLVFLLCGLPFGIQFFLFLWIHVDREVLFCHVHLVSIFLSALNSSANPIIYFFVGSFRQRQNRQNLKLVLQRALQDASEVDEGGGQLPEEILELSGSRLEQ
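System: HEK293 cells stably expressing human MrgX1 receptor; Dosing: test compound in the initial addition of three; Schedule: overnight plating, then 30 min 37 °C plus 30 min room-temperature dye loading; Detection: kinetic calcium dye fluorescence, Fluo-4 NW; Controls: per-plate positive and negative controls for Z′ factor.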
MrgX1 allo act – allosterically activates human MrgX1 receptor signaling; Q96LB2; MrgX1-HEK293, Fluo-4 calcium flux, FDSS; stronger effect = higher value; B-score at 10 µM; hit rate 0.63% among 310,000; AID 588675;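 active means plate-corrected calcium response at least 3 library SD above typical, normal starting fluorescence, not activating the receptor alone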;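 further: compound read alongside a low EC10 to EC30 dose of BAM8-22 agonist; peak minus trough fluorescence over baseline measured at the second addition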
MrgX1 antagonist – human MrgX1 receptor antagonism, primary screen; Q96LB2; MRGX1-HEK293 calcium flux, Fluo-4, BAM8-22 antagonism; stronger effect = lower value; B-score at 10 µM; hit rate 1.3% among 310,000; AID 588676;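 active means calcium-response B-score plate-corrected more than 3 library SD below zero, starting fluorescence within 5 deviations, no agonist response on first addition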;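 further: peak minus trough fluorescence over baseline after final BAM8-22 challenge near maximal dose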
RGS4 act – potentiators or activators of RGS4; HEK293 M3R/inducible RGS4, carbachol calcium flux Fluo4; stronger effect = lower value; B-score at 10 µM; hit rate 0.92% among 310,000; AID 463111;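 active means B-score of the integrated calcium signal more than 4 SD below the library mean, with starting fluorescence not abnormally high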;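 further: negative B-score means reduced calcium response which marks RGS4 activation or potentiation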
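Reagent: ECmax carbachol challenge; Test system: M3R-expressing HEK293 line, RGS4 induced by doxycycline; Schedule: overnight RGS4 induction, 30 min dye load 37 °C, 20 min compound RT; Detection: calcium dye Fluo4 fluorescence; Read-out: Agonist-evoked peak-minus-minimum fluorescence over baseline, integrated ratio, B score.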
MrgX1 allo conf – confirmation of human MrgX1 receptor positive allosteric modulators; shares compounds with MrgX1 allo act; MrgX1-HEK293, Fluo-4 calcium fluorescence, FDSS; activation (ratio percentage), % at 10 µM; hit rate 13% among 1,200; AID 602413;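 active means ratio at least 3 SD above the weak peptide control, stable starting fluorescence, no direct agonism earlier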;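 further: compound followed by low BAM8-22 agonist challenge near EC20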
HEK293 Ca flux – MrgX1 antagonist counter-screen hit in parental HEK293 cells | shares compounds with MrgX1 antagonist | Fluo-4 calcium fluorescence, FDSS | fluorescence ratio F(max-min)/F0 at 10 µM | hit rate 2% among 4,000 | AID 624111;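 active means duplicate-averaged calcium fluorescence ratio at least three times the standard deviation of buffer wells, a nonspecific response in parental cells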
HEK293 Ca counter – activity in parental HEK293 cells without MrgX1. shares compounds with MrgX1 antagonist. parental HEK293 calcium flux, Fluo-4 fluorescence ratio; stronger effect = higher value. fluorescence ratio F(max-min)/F0 at 10 µM. hit rate 0.4% among 4,000. AID 624114;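 active means calcium fluorescence ratio, averaged over duplicates, at least 3 SD of the buffer-well ratio, meaning a nonspecific response in receptor-free cells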;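 further: untransfected parental HEK293 lacking MrgX1 used as counterscreen for MrgX1 allosteric activators; fluorescence change taken during the second addition on a kinetic imager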
HEK293 Ca cntr2 – counter-screen for MrgX1 activators: effect in parental HEK293 cells; shares compounds with MrgX1 antagonist; Fluo-4 calcium fluorescence (FDSS); stronger effect = higher value; fluorescence ratio F(max-min)/F0 at 10 µM; hit rate 8.7% among 4,000; AID 624115;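 active means calcium fluorescence ratio at least three times the spread of buffer wells, meaning a non-specific response in parental cells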
Hits are given with their value; n = inactive; x = no result shown. Most compounds without a hit are left out; they make up all but 3.5% or so of the library.

SMILES	RGS4 block	MrgX1 ag	MrgX1 allo act	MrgX1 antagonist	RGS4 act	MrgX1 allo conf	HEK293 Ca flux	HEK293 Ca counter	HEK293 Ca cntr2
CCOC(=O)N1CCN(c2cc(=O)n(-c3cccc(C)c3)c(=O)[nH]2)CC1	n	n	11	n	n	n	n	n	n
CCCCn1c(N)c(N(CCOC)C(=O)c2ccc3c(c2)C(=O)N(c2ccccc2C)C3=O)c(=O)[nH]c1=O	n	n	n	n	n	x	x	x	x
C=CCOC(=O)C1=C(C)NC(SCC(N)=O)=C(C#N)C1c1ccc(C)cc1 (stereo not given)	n	n	n	n	n	x	x	x	x
COCc1c(C#N)c(NCCc2ccc(F)cc2)nc(C)c1[N+](=O)[O-]	n	n	n	n	n	x	x	x	x
Cc1nnc(NC(=O)c2ccc(Br)o2)s1	n	n	n	n	n	x	x	x	x
Cc1ccc2[nH]cc(C(=O)CCl)c2c1	n	n	7.4	n	n	n	n	n	n
CC(NC(=O)Nc1ccccc1O)(C(F)(F)F)C(F)(F)F	n	n	9.8	n	n	n	n	n	n
CC1CCCC(NC(=O)Cn2cc3c(n2)CCCCC3)C1C (stereo not given)	n	n	6.5	n	n	n	n	n	n
CCOC(=O)c1ccccc1NC(=O)c1ccccc1N(C)S(C)(=O)=O	n	n	7.24	n	n	9.4%	n	n	n
COc1ccccc1OCC(O)Cn1c(=N)n(Cc2ccccc2)c2ccccc21 (stereo not given)	n	n	n	n	n	x	x	x	x
COc1ccccc1N(CC(=O)NC1CC2CCC1C2)S(=O)(=O)c1ccc(C)cc1 (stereo not given)	n	n	n	n	n	x	x	x	x
COc1ccc(Br)c(C(=O)Nc2ccc(F)cc2)c1	n	n	6.9	n	n	n	n	n	n
Cc1ccc(/C=C/C(=O)Nc2cc(S(N)(=O)=O)ccc2O)cc1	n	n	n	n	n	x	x	x	x
O=C(CSc1ccc(Cl)cc1)NNC(=O)c1ccco1	n	n	n	n	n	x	x	x	x
Cc1cc(C)c(NC(=O)CNC(=O)COC(=O)C2CCN(c3ccc(C(F)(F)F)cn3)CC2)c(C)c1	n	n	7.04	n	n	n	n	n	n
O=C(CNC(=O)c1cccc(Cl)c1)N/N=C/C=C/c1ccccc1	n	n	n	n	n	x	x	x	x
COC(=O)C1CCN(S(=O)(=O)c2ccc(NC(C)=O)cc2)CC1	n	n	n	n	n	x	x	x	x
COc1ccc(-c2csc(NC(=O)CS(=O)(=O)c3ccccc3)n2)cc1	n	n	12	n	n	6.8%	n	n	n
CCC(Sc1ccc(C(=O)O)cc1)C(=O)O (stereo not given)	n	n	n	n	n	x	x	x	x
CN(C)S(=O)(=O)c1cccc(NC(=O)c2ccc(S(=O)(=O)N3CCCCC3)cc2)c1	n	n	n	n	n	x	x	x	x
Cc1cccc(NC(=S)NC(=O)/C=C/c2ccco2)n1	n	n	25.1	n	n	4.6%	n	n	n
O=C(CCSc1nnc(-c2ccncc2)o1)Nc1ccccc1Cl	n	n	n	n	n	x	x	x	x
O=C(Nc1nc(-c2ccccc2)ns1)c1cccs1	n	n	7.5	n	n	2.7%	n	n	n
COC(=O)c1ccccc1NC(=O)C1CCN(C(=O)Cc2ccccc2)CC1	n	n	n	n	n	x	x	x	x
CC(=O)Nc1ccc(C(=S)NCC2(N(C)C)CCCCC2)cc1	n	n	n	n	n	x	x	x	x
SMILES	RGS4 block	MrgX1 ag	MrgX1 allo act	MrgX1 antagonist	RGS4 act	MrgX1 allo conf	HEK293 Ca flux	HEK293 Ca counter	HEK293 Ca cntr2
CCCNC(=O)CN1CCC(c2nc3ccccc3[nH]2)CC1	n	n	12	n	n	n	n	n	n
Cc1sc2ncn(CCn3cnc4sc(C)c(C)c4c3=O)c(=O)c2c1C	n	n	13	n	n	n	n	n	n
COc1ccc(-c2oc3ncnc(NCCCN4CCOCC4)c3c2-c2ccc(OC)cc2)cc1	n	n	n	n	n	x	x	x	x
O=C(O)c1ccccc1-c1ccc(/C=C2\SC(=O)N(c3ccccc3)C2=O)o1	n	n	n	n	n	x	x	x	x
COc1ccc(N=C2SCC(=O)N2Cc2ccccc2)cc1	n	n	11	n	n	n	n	n	n
O=C(NCCNC(=O)c1cc(Cl)ccc1Cl)c1ccccn1	n	n	9.33	n	n	n	n	n	76.9
Cn1c(N2CCN(C(c3ccccc3)c3ccccc3)CC2)nc2ccccc21	n	n	7.51	n	-7.09	n	n	n	n
C#CCSc1nnc(-c2cc3c(C(F)(F)F)nn(C)c3s2)n1C	n	n	n	n	n	x	x	x	x
Cc1cc(C(=O)NC2CCCCC2)c2cc(F)ccc2n1	n	n	n	n	n	x	x	x	x
Cc1cc(NC(=O)Nc2ccccc2F)ccc1Br	n	n	n	n	n	x	x	x	x
COc1ccc(C)cc1NC(=O)C1CCN(C(=O)Cc2ccccc2)CC1	n	n	11	n	n	n	n	n	n
Cc1cc(NC(=O)Cc2c(F)cccc2Cl)no1	n	n	n	n	n	x	x	x	x
CC(=O)/C(N=Nc1cccc(C(F)(F)F)c1)=C(\C)O	n	n	n	n	n	x	x	x	x
COc1ccc(CC(=O)OCC(=O)Nc2ccc3c(c2)OCO3)cc1	n	n	10	n	n	n	n	n	n
CCCCc1cc(=O)oc2cc(OC(C)C(=O)NCc3ccccn3)c(Cl)cc12 (stereo not given)	n	n	13	n	n	n	n	n	n
CCOC(=O)c1c(NC(=O)CN2CCOCC2)sc2c1CCCC2	n	n	7.1	n	n	n	n	n	n
CCc1ccc(Oc2cc(Cl)nc(N)n2)cc1	n	n	12	n	n	n	n	n	n
COc1ccccc1C(=O)OCC(=O)Nc1ccccc1OC(F)F	n	n	7.4	n	n	n	n	n	n
COCc1cc(Sc2ccc(Br)cc2)nc(-c2ccccc2)n1	n	n	8.9	n	n	n	n	n	n
CCn1c(/C=C/c2ccccc2)nc2ccccc2c1=O	n	n	7.71	n	n	n	n	n	n

High-throughput results deposited in PubChem by Johns Hopkins Ion Channel Center.
